ChEMBL document CHEMBL4680306, “The 3-D conformational shape of N-naphthyl-cyclopenta[d]pyrimidines affects their potency as microtubule targeting agents and their antitumor activity” (Bioorg Med Chem, 2021)
pEC50, pIC50: −log10 of the molar value. Active and inactive are the calls of the source. The rule behind the calls is not given here.

Columns and labels:
[1] = Induction of microtubule depolymerisation in rat A-10 cell line measured after 18 hrs by indirect immunofluorescence method; settings: a10
Method in brief: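 Rat A-10 cells, chosen because they arrest in interphase without significant mitotic accumulation, were exposed to compounds for 18 h. Cellular microtubules were then visualized by indirect immunofluorescence. EC50 values come from at least three independent experiments.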

[2] = Inhibition of bovine tubulin polymerization assessed as reduction in extent of assembly preincubated for 15 mins followed by addition of reaction mixture measured after 20 mins by turbidimetric assay; parameters: species or system Bos taurus
Method in brief: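 After chilling, GTP was added (0.4 mM final). Turbidity at 350 nm was read after a jump from 0 °C to 30 °C.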

U-251 [3] = test: Cytotoxicity against human U251 cell line assessed as inhibition of cell growth after 48 hrs by SRB assay; assay type: functional, cell-based; settings: U-251, 48 h
MDA-MB-435 [4] = test: Antiproliferative activity against human MDA-MB-435 cell line assessed as inhibition of cell proliferation measured after 48 hrs by SRB assay; assay type: functional, cell-based; settings: MDA-MB-435, 48 h
Method in brief: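 MDA-MB-435 melanoma cells were assessed by sulforhodamine B assay. IC50 is the mean ± SD of at least three independent experiments, each run in triplicate.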

[5] = Antiproliferative activity against human SK-OV-3 MDR-1-6/6 cells expressing Pgp assessed as decrease in cell growth measured after 48 hrs by SRB method; assay type: functional; settings: SK-OV-3, 48 h
Bos taurus [6] = organism: Bos taurus; test: Inhibition of [3H]colchicine binding to bovine tubulin at 5 uM measured after 10 mins by scintillation counting
Method in brief: (§1)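 Purified bovine brain tubulin at 1.0 µM was mixed with 5.0 µM [3H]colchicine and inhibitor, plus components that stabilize colchicine binding, in 5% DMSO; tubulin was added last, on ice. Binding ran 10 min at 37 °C and was stopped with ice water. Mixtures were filtered through stacked DEAE-cellulose filters, and bound radiolabel was measured by scintillation counting.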

Bos taurus [7] = organism: Bos taurus; test: Inhibition of [3H]colchicine binding to bovine tubulin at 1 uM measured after 10 mins by scintillation counting; method in brief: as §1
A10 [8] = test: Potency index, ratio of CA-4 IC50 to test compound IC50 for induction of microtubule depolymerisation in rat A-10 cell line measured after 18 hrs by indirect immunofluorescence method
MDA-MB-435 [9] = test: Antiproliferative activity against human MDA-MB-435 cell line assessed as inhibition of cell proliferation at 10 uM measured after 48 hrs by SRB assay; assay type: functional
A10 [10] = test: Induction of microtubule depolymerisation in rat A-10 cell line at 40 uM measured after 18 hrs by indirect immunofluorescence method
SK-MEL-2 = test: Cytotoxicity against human SK-MEL-2 cells assessed as inhibition of cell growth measured after 48 hrs by SRB assay; assay type: functional
HCC 2998 = test: Cytotoxicity against human HCC 2998 cells assessed as inhibition of cell growth measured after 48 hrs by SRB assay; assay type: functional
MOLT-4 = test: Cytotoxicity against human MOLT-4 cells assessed as inhibition of cell growth measured after 48 hrs by SRB assay; assay type: functional
HL-60(TB) = test: Cytotoxicity against human HL-60(TB) cells assessed as inhibition of cell growth measured after 48 hrs by SRB assay; assay type: functional
UACC-62 = test: Cytotoxicity against human UACC-62 cells assessed as inhibition of cell growth measured after 48 hrs by SRB assay; assay type: functional
SW-620 = test: Cytotoxicity against human SW-620 cells assessed as inhibition of cell growth measured after 48 hrs by SRB assay; assay type: functional
MCF7 = test: Cytotoxicity against human MCF7 cells assessed as inhibition of cell growth measured after 48 hrs by SRB assay; assay type: functional
SF-539 = test: Cytotoxicity against human SF-539 cells assessed as inhibition of cell growth measured after 48 hrs by SRB assay; assay type: functional
U-251 [11] = test: Cytotoxicity against human U-251 cells assessed as inhibition of cell growth measured after 48 hrs by SRB assay; assay type: functional
SNB-75 = test: Cytotoxicity against human SNB-75 cells assessed as inhibition of cell growth measured after 48 hrs by SRB assay; assay type: functional
NCI-H460 = test: Cytotoxicity against human NCI-H460 cells assessed as inhibition of cell growth measured after 48 hrs by SRB assay; assay type: functional
PC-3 = test: Cytotoxicity against human PC-3 cells assessed as inhibition of cell growth measured after 48 hrs by SRB assay; assay type: functional
NCI-H226 = test: Cytotoxicity against human NCI-H226 cells assessed as inhibition of cell growth measured after 48 hrs by SRB assay; assay type: functional
Hs-578T = test: Cytotoxicity against human Hs-578T cells assessed as inhibition of cell growth measured after 48 hrs by SRB assay; assay type: functional
SR = test: Cytotoxicity against human SR cells assessed as inhibition of cell growth measured after 48 hrs by SRB assay; assay type: functional
DU-145 = test: Cytotoxicity against human DU-145 cells assessed as inhibition of cell growth measured after 48 hrs by SRB assay; assay type: functional
SF-295 = test: Cytotoxicity against human SF-295 cells assessed as inhibition of cell growth measured after 48 hrs by SRB assay; assay type: functional
HOP-62 = test: Cytotoxicity against human HOP-62 cells assessed as inhibition of cell growth measured after 48 hrs by SRB assay; assay type: functional
K562 = test: Cytotoxicity against human K562 cells assessed as inhibition of cell growth measured after 48 hrs by SRB assay; assay type: functional
[12] = Cytotoxicity against human SK-MEL-5 cells assessed as inhibition of cell growth measured after 48 hrs by SRB assay; assay type: functional
A549 = test: Cytotoxicity against human A549 cells assessed as inhibition of cell growth measured after 48 hrs by SRB assay; assay type: functional
T47D = test: Cytotoxicity against human T47D cells assessed as inhibition of cell growth measured after 48 hrs by SRB assay; assay type: functional
OVCAR-4 = test: Cytotoxicity against human OVCAR-4 cells assessed as inhibition of cell growth measured after 48 hrs by SRB assay; assay type: functional
LOX IMVI = test: Cytotoxicity against human LOX IMVI cells assessed as inhibition of cell growth measured after 48 hrs by SRB assay; assay type: functional
HOP-92 = test: Cytotoxicity against human HOP-92 cells assessed as inhibition of cell growth measured after 48 hrs by SRB assay; assay type: functional
Malme-3M = test: Cytotoxicity against human Malme-3M cells assessed as inhibition of cell growth measured after 48 hrs by SRB assay; assay type: functional
OVCAR-5 = test: Cytotoxicity against human OVCAR-5 cells assessed as inhibition of cell growth measured after 48 hrs by SRB assay; assay type: functional
SF-268 = test: Cytotoxicity against human SF-268 cells assessed as inhibition of cell growth measured after 48 hrs by SRB assay; assay type: functional
SN12C = test: Cytotoxicity against human SN12C cells assessed as inhibition of cell growth measured after 48 hrs by SRB assay; assay type: functional
HCT-116 = test: Cytotoxicity against human HCT-116 cells assessed as inhibition of cell growth measured after 48 hrs by SRB assay; assay type: functional
SNB-19 = test: Cytotoxicity against human SNB-19 cells assessed as inhibition of cell growth measured after 48 hrs by SRB assay; assay type: functional
CCRF-CEM = test: Cytotoxicity against human CCRF-CEM cells assessed as inhibition of cell growth measured after 48 hrs by SRB assay; assay type: functional
NCI-H23 = test: Cytotoxicity against human NCI-H23 cells assessed as inhibition of cell growth measured after 48 hrs by SRB assay; assay type: functional
IGROV-1 = test: Cytotoxicity against human IGROV-1 cells assessed as inhibition of cell growth measured after 48 hrs by SRB assay; assay type: functional
NCI/ADR-RES = test: Cytotoxicity against human NCI/ADR-RES cells assessed as inhibition of cell growth measured after 48 hrs by SRB assay; assay type: functional
SK-OV-3 = test: Cytotoxicity against human SK-OV-3 cells assessed as inhibition of cell growth measured after 48 hrs by SRB assay; assay type: functional
MDA-MB-435 [13] = test: Cytotoxicity against human MDA-MB-435 cells assessed as inhibition of cell growth measured after 48 hrs by SRB assay; assay type: functional
COLO 205 = test: Cytotoxicity against human COLO 205 cells assessed as inhibition of cell growth measured after 48 hrs by SRB assay; assay type: functional
OVCAR-8 = test: Cytotoxicity against human OVCAR-8 cells assessed as inhibition of cell growth measured after 48 hrs by SRB assay; assay type: functional
KM12 = test: Cytotoxicity against human KM12 cells assessed as inhibition of cell growth measured after 48 hrs by SRB assay; assay type: functional
HT-29 = test: Cytotoxicity against human HT-29 cells assessed as inhibition of cell growth measured after 48 hrs by SRB assay; assay type: functional
EKVX = test: Cytotoxicity against human EKVX cells assessed as inhibition of cell growth measured after 48 hrs by SRB assay; assay type: functional
786-0 = test: Cytotoxicity against human 786-0 cells assessed as inhibition of cell growth measured after 48 hrs by SRB assay; assay type: functional
A498 = test: Cytotoxicity against human A498 cells assessed as inhibition of cell growth measured after 48 hrs by SRB assay; assay type: functional
SK-MEL-28 = test: Cytotoxicity against human SK-MEL-28 cells assessed as inhibition of cell growth measured after 48 hrs by SRB assay; assay type: functional
BT-549 = test: Cytotoxicity against human BT-549 cells assessed as inhibition of cell growth measured after 48 hrs by SRB assay; assay type: functional
M14 = test: Cytotoxicity against human M14 cells assessed as inhibition of cell growth measured after 48 hrs by SRB assay; assay type: functional
OVCAR-3 = test: Cytotoxicity against human OVCAR-3 cells assessed as inhibition of cell growth measured after 48 hrs by SRB assay; assay type: functional

## COc1ccc2c(N(C)c3nc(C)nc4c3CCC4)cccc2c1
[1]
  pEC50: < 5.00
[2]
  pIC50: < 4.70
U-251 [3]
  pIC50: 7.05

## COc1ccc(N(C)c2nc(C)nc3c2CC(C)C3)cc1 (centres undefined)
[1]
  pEC50: 6.55
MDA-MB-435 [4]
  pIC50: 7.59

## COc1ccc(N(C)c2nc(C)nc3c2CCC3)cc1
[5]
  pIC50: 7.79
Bos taurus [6]
  inhibition: 92%
Bos taurus [7]
  inhibition: 70%
[1]
  pEC50: 7.59
[2]
  pIC50: 5.80

## COc1ccc(Nc2nc(C)nc3c2CC(C)C3)cc1 (centres undefined)
A10 [8]
  Ratio IC50: 3
MDA-MB-435 [9]
  inhibition at 10 µM: 7%
A10 [10]
  Activity: inactive

## CC(=O)O[C@H]1C(=O)[C@@]2(C)[C@H]([C@H](OC(=O)c3ccccc3)[C@]3(O)C[C@H](OC(=O)[C@H](O)[C@@H](NC(=O)c4ccccc4)c4ccccc4)C(C)=C1C3(C)C)[C@]1(OC(C)=O)CO[C@@H]1C[C@@H]2O [PACLITAXEL]
SK-MEL-2
  GI50: 400 nM
HCC 2998
  GI50: 1 nM
MOLT-4
  GI50: 5 nM
HL-60(TB)
  GI50: 4 nM
UACC-62
  GI50: 5 nM
SW-620
  GI50: 4 nM
MCF7
  GI50: 4 nM
SF-539
  GI50: 5 nM
U-251 [11]
  GI50: 6.3 nM
SNB-75
  GI50: 7.9 nM
NCI-H460
  GI50: 6.3 nM
PC-3
  GI50: 6.3 nM
NCI-H226
  GI50: 3.9 nM
Hs-578T
  GI50: 5 nM
SR
  GI50: 6.3 nM
DU-145
  GI50: 6.3 nM
SF-295
  GI50: 25 nM
HOP-62
  GI50: 19 nM
K562
  GI50: 6.3 nM
[12]
  GI50: 5 nM
A549
  GI50: 6.3 nM
T47D
  GI50: 12.5 nM
OVCAR-4
  GI50: 630 nM
LOX IMVI
  GI50: 5 nM
HOP-92
  GI50: 25 nM
Malme-3M
  GI50: 50 nM
OVCAR-5
  GI50: 7.9 nM
SF-268
  GI50: 5 nM
SN12C
  GI50: 6.3 nM
HCT-116
  GI50: 4 nM
SNB-19
  GI50: 10 nM
CCRF-CEM
  GI50: 5 nM
NCI-H23
  GI50: 6.3 nM
IGROV-1
  GI50: 6.3 nM
NCI/ADR-RES
  GI50: 630 nM
SK-OV-3
  GI50: 6.3 nM
MDA-MB-435 [13]
  GI50: 4 nM
COLO 205
  GI50: 7.9 nM
OVCAR-8
  GI50: 7.9 nM
KM12
  GI50: 5 nM
HT-29
  GI50: 5 nM
EKVX
  GI50: 79 nM
786-0
  GI50: 39 nM
A498
  GI50: 7.9 nM
SK-MEL-28
  GI50: 400 nM
BT-549
  GI50: 4 nM
M14
  GI50: 5 nM
OVCAR-3
  GI50: 4 nM

## COc1ccc2c(N(C)c3ncnc4c3CCC4)cccc2c1
[1]
  pEC50: < 5.00
[2]
  pIC50: < 4.70
U-251 [3]
  pIC50: 6.88
